The structures appear in SMILES notation. About 1,200 (48%) of roughly 2,500 compounds were called active. So high a share suggests a set chosen from earlier hits. This is one part of the list. Unmarked numbers belong to inactive results.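 Rule for the calls: active = mean activation above the low control average plus 3 SD, as set in the primary screen (cut at about 12% in these data); inactive = the rest.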

The target of this assay is Troponin I, cardiac muscle (Homo sapiens) + Troponin T, cardiac muscle (Homo sapiens) + Troponin C, slow skeletal and cardiac muscles (Homo sapiens) (UniProt P19429+P45379+P63316). Briefly: cardiac RTF calcium sensitivity activators, confirmation, biochemical, IANBD-TnC fluorescence, triplicate (AID 504383).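 Note: 0% = DMSO at 0.472 mM calcium and 100% = DMSO at 2.9 mM calcium.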 Particulars: IANBD-labeled cardiac RTF, Ca2+ sensitivity fluorescence; at 7.2 µM; active compounds read high; scaled from EC20 to saturating calcium; tested at EC20 calcium, 0.472 mM. In a few lines:
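Assay system: labelled regulated thin filaments / Timing: 15 min at 25 °C / Detection: fluorescence intensity of labelled filaments / Measure: fluorescence gain scaled between EC20 and EC100 calcium controls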
On to `Cn1cc(/C=C/c2cc[n+](C)cc2)c2cc(F)ccc21`, for which the activation is 6.92%.

As for `COc1ccc(N2CCN(c3ccc([N+](=O)[O-])cc3Cl)CC2)cc1`, the activation is 41.8% (active).

As to `CCN(CC)c1ccc(/C=C/c2cccc[n+]2C)c(OC)c1`, the activation is 63.4% (active).

As for `CCOC(=O)c1c(-c2ccc(C)cc2)csc1NC(=O)/C(C#N)=C/c1ccc(O)c(OC)c1`, the activation is 4.04%.

In the case of `CC(=O)C1=C(O)CCCC1=NCc1nc2ccccc2[nH]1`, the activation was 2.38%.

In the case of `O=C(c1cn(-c2ccccc2)nc1-c1ccc(Br)cc1)N1CCOCC1`, the activation was 16.9% (active).

Take `Cc1ccccc1C(=O)NCCCc1ccccc1`: the activation was 0.23%.

`C=C(C)c1cccc(C(C)(C)NC(=O)Nc2cccnc2)c1`: the activation is 15.5% (active).

With `O=C(NCc1cccnc1)/C(=C\c1ccc(-c2ccc(Cl)c(Cl)c2)o1)S(=O)(=O)c1ccccc1`, the activation was 5.91%.

Turning to `CN1CC=C2C(C#N)=C(N)C(C#N)(C#N)[C@H](c3ccoc3)[C@H]2C1`, the activation is 62.5% (active).

For the compound `CN1C=CC2=C(C#N)C(N)C(C#N)(C#N)[C@H](c3ccccc3)[C@H]2C1` (stereo not given in full), the activation is 6.1%.

Consider `S=C1NC2=C(CCCC2=C2SCCCS2)C(c2ccccc2)N1` (stereo not given), for which the activation is 23.6% (active).

As to `O=C(N/N=C\c1c(O)ccc2ccccc12)c1cncc(Br)c1`, the activation is 20% (active).

`CC(C)NC(=O)/C(C#N)=C\c1ccc(N(C)C)o1`: the activation was 215% (active).

Consider `O=C(NCc1cccc(F)c1)c1cccc2c1C(=O)c1ccc(N3CCC(Cc4ccccc4)CC3)cc1S2(=O)=O`, for which the activation is 14.5% (active).

For the compound `CC(=O)Nc1ccc(Nc2cc(N(C)C)c3nonc3c2[N+](=O)[O-])cc1`, the activation is 99.2% (active).

For the compound `C/C(=N/NC(=O)c1cc(C)[nH]n1)c1ccco1`, the activation is 14.3% (active).

As to `Cc1nc(C)c2c(c1C(F)(F)F)-c1ccccc1C2(F)F`, the activation is 9.1%.

`Cc1ccc(/C=C2\Oc3c(ccc(O)c3CN3CCN(CCO)CC3)C2=O)cc1`: the activation was 34.7% (active).

On to `CCOC(=O)c1sc(-c2ccc(F)cc2)cc1NC(=O)Nc1ccccc1OC`, for which the activation was 37.5% (active).

With `CC(C)(C)OC(=O)NCCCC[C@@H](C(=O)N1CCN(C(=O)OC(C)(C)C)CC1)n1cc(CCC(=O)O)nn1`, the activation was 7.02%.

On to `Cc1cccc(NC(=S)Nc2ccc(N3CCOCC3)cc2)c1C`, for which the activation was 5.72%.

For `Cc1cc(C)c2c(=O)n(-c3ccccc3)[nH]c2n1`, the activation was 10.3%.

As to `CCN1CCN(Cc2c(O)ccc3c2O/C(=C\C=C\c2ccccc2)C3=O)CC1`, the activation was 65.3% (active).

For the compound `CCOC(=O)c1sc(N)c(C#N)c1COC(=O)CNC(=O)c1ccccc1`, the activation is 8.8%.

Turning to `O=C(OCCN1C(=O)c2cccc3c(N4CCOCC4)ccc(c23)C1=O)c1ccc(Cl)cc1`, the activation was 25.9% (active).

`COc1ccc(OC)c2[nH]c(=O)c(CCNS(=O)(=O)c3ccc(Cl)cc3)cc12`: the activation is 1.64%.

For `CN1/C(=C\C(=O)c2ccco2)C(C)(C)c2ccccc21`, the activation is 7.09%.

Take `CCOC(=O)C1(Cc2cccc(OC)c2)CCN(Cc2ccon2)CC1`: the activation was 12.7% (active).

With `COc1ccc(OC)c(-n2nnnc2SCC(=O)NCCc2ccccc2)c1`, the activation is 12.5% (active).

Turning to `N#Cc1ccc(S(=O)(=O)NC2CCCCNC2=O)cc1` (stereo not given), the activation was 93.6% (active).

On to `COc1ccc(-c2cc3ncc(-c4ccccc4)c(N)n3n2)cc1`, for which the activation is 15.2% (active).

For the compound `CCN1C(=O)/C(=C/N2CCc3ccccc32)SC1=S`, the activation was 50% (active).

For `O=C(CSc1nc2cc(Cl)ccc2s1)c1cc2ccccc2o1`, the activation was 107% (active).

As for `Cc1oc2c(cc(NS(=O)(=O)c3ccc(C(C)C)cc3)c3ccccc32)c1C(=O)O`, the activation is 9.7%.

On to `O=C(CN1CCN(c2ccccc2)CC1)Nc1cccc(C(F)(F)F)c1`, for which the activation is 5.41%.

Regarding `O=C(CCc1nc2sc3c(c2c(=O)[nH]1)CCCC3)Nc1ccccc1Cl`, the activation is 84.3% (active).

On to `CCc1ccc(/C=C2/C(=O)N(C)C(=S)N2CC(=O)OC)s1`, for which the activation is 11.7% (active).

With `O=C(O)c1ccccc1-c1ccc(/C=C/c2cc(C(F)(F)F)[nH]c(=O)n2)o1`, the activation is 8.85%.

For `COc1cc(OC)cc(-c2c(-c3cccs3)c3cc(-c4ccc(SC)cc4)ccc3n2C)c1`, the activation is 25.8% (active).

With `O=C(NCc1ccco1)C1CC(c2c(Cl)cccc2Cl)=NO1` (stereo not given), the activation was 0.26%.

Consider `Cc1cccn2c(=O)c(/C=C3\SC(=S)N(CC(C)C)C3=O)c(NCCCOC(C)C)nc12`, for which the activation is 111% (active).

Take `Cc1ccccc1C(=O)c1cccn1CC(=O)NCCCN1CC(C)CC(C)C1` (stereo not given): the activation is 5.75%.

Turning to `CN1C2CCC1/C(=C/c1cccn1C)C(=O)/C2=C\c1cccn1C`, the activation is 9.37%.

Consider `O=C([O-])c1ccccc1-[n+]1c(-c2ccccc2)cc(-c2ccccc2)cc1-c1ccccc1`, for which the activation is 7.07%.

Consider `CN1CCN(C2=CC3=CC(=C(C#N)C#N)CCC3CC2)CC1` (stereo not given), for which the activation was 6.77%.

For `CCN1/C(=C\C=C(C(C)=O)C(C)=O)Sc2ccccc21`, the activation was 9.03%.

For `CCOc1c2ccc(C(=O)NCc3ccc(C)cc3)cc2nn1CCOC`, the activation was 0.03%.

Take `CCOC(=O)Cn1c(=NC(=O)c2cc(-c3cccs3)nc3ccccc23)sc2cc(S(N)(=O)=O)ccc21`: the activation was 1.79%.

Consider `CCCNC(=O)Cn1c(=O)/c(=C/c2ccc(-c3ccc([N+](=O)[O-])cc3)o2)s/c1=C\C(=O)C(C)(C)C`, for which the activation is 29.9% (active).

For the compound `CNC(=O)N(O)C1N(C)C(=O)N(CC(=O)OC)C1(C)C` (stereo not given), the activation is 55.3% (active).

Turning to `Nc1c(S(=O)(=O)c2ccccc2)c2nc3ccccc3nc2n1Cc1ccco1`, the activation was 79.2% (active).

As to `CSc1nc2c(c(=O)[nH]c(=O)n2C)n1CCCc1ccccc1`, the activation is 3.83%.

For `COC(=O)CN1C(=S)N(c2ccc(OC)cc2)C(=O)/C1=C/c1ccc(N2CCOCC2)cc1`, the activation is 11.4%.

For the compound `NC(=S)Nc1c(Cl)cccc1Cl`, the activation was 1.18%.

As for `O=[N+]([O-])c1ccc(C2=NN(c3ccccc3)C(c3ccco3)C2)cc1` (stereo not given), the activation is 1.19%.

Regarding `N=C1/C(=C\c2coc3ccccc3c2=O)C(=O)N=C2SC=CN12`, the activation was 12.3% (active).

`CCCN1CC=C2C(C#N)=C(N)C(C#N)(C#N)C(c3cccc(OC)c3OC)C2C1` (stereo not given): the activation was 0.08%.

Consider `NS(=O)(=O)c1ccc(-c2ccc(/C=C3\SC(=S)N(C4CCS(=O)(=O)C4)C3=O)o2)cc1` (stereo not given), for which the activation was 17.8% (active).

Turning to `COc1ccc(CC(=O)NNC(=O)c2ccncc2)cc1`, the activation is 8.9%.

The record behind these values is PubChem BioAssay AID504383 (The Scripps Research Institute Molecular Screening Center, 2011).
